pEC50: −log10 of the molar value. Converted amounts (≈) assume the structure as drawn.

The test system of one series is Trypanosoma brucei. Description: Antitrypanosomal activity against Trypanosoma brucei after 48 hrs. In kind it is functional, organism-based.
Series [1] deals with Mus musculus. Description: Stability of the compound in po dosed mouse blood assessed as 5-(2-cyano-6-(3,4-dichlorobenzylamino)-9H-purin-9-yl)pentanoic acid level after 1 hr. The format is ADME, organism-based. To be noted: in vivo. In a few lines:
(§1)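 Oral gavage of compound suspensions to female Balb/c mice; blood sampled retro-orbitally at 1, 2 and 4 h (one sample per mouse) and by cardiac puncture at 48 h. Parent compound and metabolites measured by UPLC–MS; metabolite identity assigned by MS/MS against a synthesized standard.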

Series [2] can be described thus: Chemical stability in phosphate buffered saline at pH 3 after 14 days. The format is physicochemical. To be noted: buffer, pH 3, 336 h. An outline of the steps: (§2)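 Stability in PBS (pH 3, 5 and 7.4) followed over 14 days for non-metabolic degradation.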
The next series concerns Raji. Description: Cytotoxicity against human Raji cells after 72 hrs by alamar blue assay. In kind it is cell-based. (In general: Alamar Blue is a resazurin reagent that responds to reducing activity.)
Series [3] can be described thus: Permeability of the compound assessed as ratio of compound in acceptor chamber to amount of compound in donor chamber at pH 5 by PAMPA assay. The format is ADME. A general note: PAMPA measures passive passage across an artificial lipid membrane.
Another series concerns BJ. Description: Cytotoxicity against human BJ cells after 72 hrs by alamar blue assay. In kind it is cell-based.
Series [4] in a line: Chemical stability in dimethyl sulfoxide at pH 3 after 14 days. The format is physicochemical. Particulars: buffer, pH 3, 336 h. An outline of the steps:
(§3)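 DMSO stability followed over 14 days for non-metabolic degradation.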

Series [5] can be described thus: Chemical stability in phosphate buffered saline at pH 7.4 after 14 days. To be noted: buffer, pH 7.4, 336 h. In kind it is physicochemical. In a few lines: as §2
The nature of series [6]: Permeability of the compound assessed as ratio of compound in acceptor chamber to amount of compound in donor chamber at pH 7.4 by PAMPA assay. The format is ADME.
Series [7] can be described thus: Permeability of the compound assessed as ratio of compound in acceptor chamber to amount of compound in donor chamber at pH 3 by PAMPA assay. In kind it is ADME.
A short description of series [8]: Aqueous solubility of compound in deionized water. In kind it is physicochemical. In a few lines:
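Aqueous solubility measured in deionized water.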

Series [9] in a line: Toxicity in human erythrocyte assessed as hemolysis at 10 uM after 5 hrs. The format is cell-based. Particulars: erythrocytes, read-out: Activity. In a few lines: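 Human erythrocytes washed three times after spinning whole blood at 1000g for 5 min. Test compound at 10 µM final, 2% hematocrit. PBS negative control; 0.4% saponin dilution series as standard. After centrifugation, supernatant absorbance read at 414 nm and % hemolysis taken from the calibration curve. Triplicate.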

Series [10] relates to Mus musculus. Nature of the series: Stability of the compound in po dosed mouse blood. Particulars: in vivo. In kind it is ADME, organism-based. An outline of the steps: as §1
A short description of series [11]: Half life in CD1 mouse liver microsomes by UPLC-MS analysis. In kind it is ADME, Microsome. Particulars: CD1, mouse, liver microsomes. An outline of the steps:
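CD-1 female mouse liver microsomes in 0.1 M potassium phosphate pH 7.4 with EDTA and NADPH-regenerating solutions, 37 °C, shaken. Samples at 0, 0.5, 1 and 2 h quenched with cold acetonitrile containing caffeine internal standard. UPLC–MS (SIR) read-out. Log peak-area ratio versus time gives slope; k = −2.303 × slope, t1/2 = 0.693/k.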
In general terms: Liver microsomes are vesicles of endoplasmic reticulum, rich in cytochrome P450 enzymes.

A short description of series [12]: Half life in CD1 mouse plasma by UPLC-MS analysis. The format is ADME, cell-free. An outline of the steps: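 Half-life in mouse plasma measured at 37 °C.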
The subject of a further series is HepG2. Description: Cytotoxicity against human HepG2 cells after 72 hrs by alamar blue assay. In kind it is cell-based. Particulars: hepg2, 72 h.
Series [13] in a line: Therapeutic index, ratio of EC50 for human cells to EC50 for Trypanosoma brucei. To be noted: human cells versus Trypanosoma brucei, read-out: Ratio EC50. In a few lines: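 Index = EC50 against the most sensitive mammalian line (HEK 293, Hep G2, BJ, Raji) divided by EC50 against T.b. brucei.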
The nature of series [14]: Chemical stability in dimethyl sulfoxide at pH 7.4 after 14 days. In kind it is physicochemical. Particulars: buffer, pH 7.4, 336 h. In a few lines:
as §3

Series [15] in a line: Chemical stability in dimethyl sulfoxide at pH 5 after 14 days. The format is physicochemical. To be noted: buffer, pH 5, 336 h. An outline of the steps:
as §3

Another series relates to HEK293. Nature of the series: Cytotoxicity against human HEK293 cells after 72 hrs by alamar blue assay. Particulars: hek293, 72 h. The format is cell-based.
Series [16] in a line: Chemical stability in phosphate buffered saline at pH 5 after 14 days. To be noted: buffer, pH 5, 336 h. In kind it is physicochemical. An outline of the steps:
as §2

For orientation: pEC50 means −log10 of the EC50, conventionally taken in molar units. Usually solubility stands for the concentration that dissolves in the medium under given conditions. For orientation: half-life means the time needed for the level to fall by half in the phase considered. A lower half-life goes with fast loss. `N#Cc1nc(NCc2ccc(Cl)c(Cl)c2)c2ncn(CCCCCO)c2n1` gave a pEC50 in the series with Trypanosoma brucei of 6.42. In addition, the Stability result in the series with Mus musculus [1] is “Unstable”; in [2], “Stable”; in [4], “Stable”; in [5] it was “Stable”; in the series on Mus musculus [10] it was “Unstable”; in [14] it was “Stable”. For the same compound, the Stability entry in series [15] and in series [16] was “Stable” each time. Besides, the Activity entry with Raji, in the series on BJ, in the series on HepG2 and in the series with HEK293 was “Non-toxic” in each case. The Ratio came out at 1512 in series [3], 1900 in [6] and 960 in series [7]. Besides, the solubility in [8] is 16.1 µM (≈ 6.53 µg/mL). In [9], the hemolysis at 5 h, 10 µM was 0.7%. In addition, the half-life is 1.08 h in series [11] and 38.3 h in series [12]. Besides, the selectivity ratio in [13] is > 20.

The values above are taken from ChEMBL document CHEMBL1287760, “Optimization of purine-nitrile TbcatB inhibitors for use in vivo and evaluation of efficacy in murine models” (Bioorg Med Chem, 2010).
